Assay results from ChEMBL document CHEMBL4190207, “Lignans from the Roots of Taxus wallichiana and Their α-Glucosidase Inhibitory Activities” (J Nat Prod, 2017).

Experiment: Inhibition of Saccharomyces cerevisiae alpha-glucosidase using p-nitrophenyl-alpha-D-glucopyranoside as substrate after 30 mins
How it was run: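 Reaction started by adding 3 mM p-nitrophenyl-α-D-glucopyranoside and 0.2 U/mL α-glucosidase (both stock concentrations) in 0.01 M phosphate buffer, pH 7.0, to the sample solution. Incubated at 37 °C for 30 min, then stopped with 0.1 M Na2CO3. Activity read as absorbance at 401 nm. IC50 is the concentration giving 50% inhibition of enzyme activity. Acarbose was the positive control.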

SMILES	IC50 [µM]
COc1cc2c(cc1O)C1c3cc(O)c(O)cc3C(=O)C(C2)C1CO (stereo unspecified)	135
COc1cc([C@H]2c3cc(O)c(OC)cc3C[C@H]3[C@H](OC)OC[C@H]23)ccc1O	35.3
COc1cc([C@H]2c3cc(O)c(OC)cc3C[C@H]3[C@@H](OC)OC[C@H]23)ccc1O	38.8
COc1cc2c(cc1O)C1c3cc(OC)c(O)cc3C(=O)C(C2)C1CO (stereo unspecified)	52.2
COc1cc([C@@H](OC)[C@@H]2CO[C@H](c3ccc(O)c(OC)c3)[C@@H]2CO)ccc1O (relative stereo)	170
COc1cc([C@H]2c3cc(O)c(OC)cc3C[C@H]3C(=O)OC[C@H]23)ccc1O [ALPHA-CONIDENDRIN]	194

The remaining compounds from weak to strong by IC50, led by results:

IC50 [µM]	SMILES
215	C[C@H]1O[C@H](O[C@H]2[C@H](O)[C@@H](O)[C@@H](O[C@H]3[C@H](O)[C@@H](O)C(O)O[C@@H]3CO)O[C@@H]2CO)[C@H](O)[C@@H](O)[C@@H]1N[C@H]1C=C(CO)[C@@H](O)[C@H](O)[C@H]1O (stereo partly specified) [ACARBOSE]
175	COc1cc(C[C@H]2COC(=O)[C@@H]2Cc2ccc(O)c(OC)c2)ccc1O [MATAIRESINOL]
133	COc1cc(C[C@H]2[C@@H](OC)OC[C@@H]2[C@H](OC)c2ccc(O)c(OC)c2)ccc1O
79.1	COc1cc(C[C@H]2C(=O)OC[C@@H]2C(=O)c2ccc(O)c(OC)c2)ccc1O
42.9	COc1cc([C@H]2OC[C@@H]([C@@H](OC)c3ccc(O)c(OC)c3)[C@H]2CO)ccc1O (relative stereo)
